From PubChem BioAssay
Diaphorase inh: counter-screen for diaphorase-based assays: diaphorase inhibitors and chemical oxidizers; diaphorase resazurin-to-resorufin fluorescence, NADH, 16 min; bacterial (C. kluyveri) enzyme, not human; inhibition, % at 20 µM; hit rate 0.69% among 190,000;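 active means primary screen inhibition at 20 µM above a set limit, cut at about 50% in these data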;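 further: plate controls were DMSO with full reaction for no effect and wells lacking NADH for full effect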
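Benchmarks: positive control wells lacking NADH, neutral wells with DMSO only. System: bacterial diaphorase enzyme (C. kluyveri). Input: 0.14 U/mL diaphorase, enzyme working solution. Detection: resorufin fluorescence, excitation 544 nm, emission 590 nm. Times: 16-min room-temperature incubation before reading.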
G6PDH CS: counter-screen for G6PDH assay hits: L. mesenteroides G6PDH inhibition; Purified L. mesenteroides G6PDH, diaphorase/resazurin coupled fluorescence, 45 min; hit rate 0.12% among 200,000; inhibition, % at 5 µM; AID 1020
L major viab: inhibitors of Leishmania major promastigote growth; Leishmania major promastigotes, resazurin fluorescence viability; inhibition, % at 10 µM; hit rate 9% among 200,000; AID 1063;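 further: promastigotes grown with compound for 44 hours at 28 °C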
WT yeast gro inh: growth inhibition of WT yeast, mitochondrial fusion screen; mitochondrial fusion phenotypic screen, WT strain; inhibition, % at 10 µM; AID 1362; hit rate 2.1% among 190,000; in the data active means inhibition above about 58%; tested in S. cerevisiae
Diaphorase act: activates diaphorase or chemically reduces, flagging diaphorase assay artifacts. Diaphorase/resazurin coupled assay, resorufin fluorescence, 16 min; hits give high values; 1 = vehicle wells, 0 = NADH-free wells. activation factor at 20 µM. hit rate 0.005% among 190,000. AID 1229;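 active means diaphorase activity raised at least twofold by the compound at 20 µM; inactive means activation factor below 2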
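Material: purified diaphorase enzyme from Clostridium kluyveri; Also added: 0.114 mM NADH and 0.1 mM resazurin, final amounts; Doses: single compound dose of 20 µM, 1% DMSO final; Times: 16 min enzyme reaction, ambient temperature; Detection: resorufin fluorescence, excitation 544 nm, emission 590 nm; Measure: increased resorufin signal from activators or reducing compounds.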
L major 1uM: blocks Leishmania major promastigote growth at 1 uM, repeat screen; shares compounds with L major viab; inhibition, % at 1 µM; hit rate 13% among 1,100; L. major promastigote growth, resazurin fluorescence, 48 h;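 active means inhibition above about 50% in both repeat tests, limit read from the data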
* = called active by the depositor; ? = inconclusive; . = no result given. Hits are enriched below; roughly 11% of the tested compounds scored in any of these assays. Unless noted, no stated cut-off is given here; in the data, active means inhibition above about 50%; inactive means the rest.

SMILES	Diaphorase inh	G6PDH CS	L major viab	WT yeast gro inh	Diaphorase act	L major 1uM
Cc1ccc(OCCn2c(NC(=O)c3ccco3)nc3ccccc32)cc1	20	-1	27	-2	0.8	.
Cc1c(C)n(CC(O)CN2CCCCC2)c2ccccc12 (centres undefined)	-3	8	49	-16	1	.
CCn1cc(CNCc2cn(C)nc2-c2ccc(C3CCCCC3)cc2)cn1	2	21	95*	43	1	20
COc1cccc(COc2ccccc2C2Nc3ccc(Br)cc3C(=O)N2NC(=O)c2ccncc2)c1 (centres undefined)	10	10	100*	-16	0.9	-20
CC(C)=CCN1CCN(Cc2cc(F)ccc2-n2nc(C)cc2C)CC1CCO (centres undefined)	.	5	0	12	.	.
COc1ccccc1/C=C/CN1CCCC(CO)(Cc2cccc(Cl)c2)C1 (centres undefined)	13	19	82*	65*	0.9	42
CC(=O)Nc1ccc(C2=NN(c3ccccc3)C(c3cccs3)C2)cc1 (centres undefined)	12	6	66*	-15	0.9	-5
Cn1cnnc1SC(C(=O)Nc1cccc(C(F)(F)F)c1)c1ccccc1 (centres undefined)	-8	8	-12	-19	1.1	.
CCCOc1ccc(N)cc1N	38	42	74*	14	0.6	-14
Cn1nc(-c2ccc(NCCO)c([N+](=O)[O-])c2)c2ccccc2c1=O	-1	4	2	-1	1	.
NC(=O)CN(N=Nc1cccc([N+](=O)[O-])c1)c1cccc([N+](=O)[O-])c1	5	0	55*	-10	0.9	28
COc1ccccc1-n1c(=O)[nH]c2c(C(N)=O)nc(C3CCCCC3)nc21	17	-6	84*	16	0.8	0
Cc1ccccc1NC1=C/C(=N\S(=O)(=O)c2cccs2)c2ccccc2C1=O	24	55*	100*	89*	0.8	97*
Cc1ccc(O)c(-c2cc(-c3ccccc3C)[nH]n2)c1	21	-20	55*	78*	0.8	20
CC1=Nc2cccc3cccc(c23)N1	32	10	100*	20	0.7	-9
COc1cccc(C(=O)Nc2cc3c(cc2C(C)=O)OCCO3)c1	20	-2	22	9	0.8	.
Cc1oc(-c2cccs2)nc1CN1CCN(C2CCCC2)C(CCO)C1 (centres undefined)	16	9	20	2	0.8	.
CC(=O)Nc1ccc(S(=O)(=O)N(Cc2ccccc2)C(C)C)cc1	14	7	3	-10	0.9	.
CCCc1n[nH]c2c1/C(=N/O)CC(c1ccccc1)C2 (centres undefined)	10	-2	81*	-7	0.9	59*
CN(C)S(=O)(=O)c1cccc(N=c2scc(-c3ccc4c(c3)NC(=O)CO4)n2CC2CCCO2)c1 (centres undefined)	31	0	96*	9	0.7	-13
CCCC(=O)N1CCN(c2ccc(NC(=O)c3ccc(OCC)c([N+](=O)[O-])c3)cc2)CC1	6	8	-4	51	0.9	.
OCCOc1cccc(CN2CCC(CO)(CCOc3ccccc3)CC2)c1	29	14	-5	-17	0.7	.
CC(=O)c1sc(NC(=O)CCCOc2ccc(Cl)cc2)nc1C	-8	25	-6	-11	1.1	.
COc1cc(CNC2CCCCC2OC)cc(OC)c1OC (centres undefined)	-1	2	1	-6	1	.
CN1CCN(S(=O)(=O)c2ccc(NC(=S)NC(=O)c3ccccc3)cc2)CC1	25	0	4	12	0.7	.
SMILES	Diaphorase inh	G6PDH CS	L major viab	WT yeast gro inh	Diaphorase act	L major 1uM
NC(=S)Nn1c(CCC(=O)O)ccc1-c1ccccc1	17	5	66*	-5	0.8	-17
CC(C)(C)c1ccc(C(=O)N2CCC(=O)N(C(COCc3ccccc3)Cc3ccccc3)CC2)cc1 (centres undefined)	5	16	52*	53	0.9	-22
Cc1cccc(Cn2nnc3c2C(=O)c2ccccc2C3=O)c1	18	54*	100*	12	0.8	-26
CCn1c(-c2ccc(N(C)C)cc2)nc2ccccc21	8	0	97*	-2	0.9	22
CCN(c1ccccc1)S(=O)(=O)c1ccc(N)c(OC)c1	-14	17	1	-1	1.1	.
CCC(C)C(=O)Nc1nnc(SCC(=O)NC(C)(C)C)s1 (centres undefined)	-7	10	-5	2	1.1	.
CCS(=O)(=O)c1nnnn1-c1ccccc1S(C)(=O)=O	4	7	54*	11	1	0
C(=C/c1nccc2c1[nH]c1ccccc12)/c1ccc2c(c1)OCO2	-5	3	96*	89	1.1	5
COc1ccc(CN(C(=S)Nc2ccccc2)C2CC(=O)N(c3ccc(Cl)cc3)C2=O)cc1 (centres undefined)	17	2	99*	2	0.8	2
CCCNC(=O)OCCC12CC3CC(CC(C3)C1)C2	4	0	97*	36	1	-16
CCOC(=O)c1ccc2ncc(C(=O)OCC)c(NCc3ccco3)c2c1	16	2	57*	-6	0.8	2
C/C(=N\Nc1ccc(S(=O)(=O)N2CCOCC2)cc1[N+](=O)[O-])C(C)C	4	-1	-1	1	1	.
CCOc1ccc(Cn2c3ccc(OC)cc3c3nc4ccccc4nc32)cc1	22	0	54*	-33	0.8	-6
OCCC1CN(Cc2cccc(C(F)(F)F)c2)CCN1Cc1ccccc1 (centres undefined)	30	13	80*	1	0.7	?
COc1ccc(/C=N/Nc2nccnc2Cl)c(OC)c1	7	14	-3	0	0.9	.
CCOc1ccc(-c2noc(-c3cccnc3)n2)cc1OC	10	13	71*	3	0.9	46
S=C(NCCOCCOCCNC(=S)Nc1ccccc1)Nc1ccccc1	-1	6	4	3	1	.
Cn1cc(CN2CCCC(CO)(Cc3ccccc3)C2)c2ccccc21 (centres undefined)	8	14	43	17	0.9	.
CCOC(=O)/C(C#N)=C/c1ccc(SC)cc1	-6	0	-2	2	1.1	.
CCOC(=O)c1sc(=S)sc1SCc1cccc(C(F)(F)F)c1	10	2	61*	21	0.9	-11
Cc1cccc(-n2c3nc(=O)[nH]c(=O)c-3cc3cc([N+](=O)[O-])ccc32)c1	53*	3	95*	-1	0.5	15
COc1ccc(-c2cc3nc(-c4ccccc4)cc(N4CCC5(CC4)OCCO5)n3n2)cc1	28	2	80*	-2	0.7	7
CCOc1ccc(CNn2nnnc2N)cc1	19	1	-6	2	0.8	.
COC(=O)c1ccc(COc2ccc(C3C4=C(CCCC4=O)Nc4onc(C)c43)cc2)cc1 (centres undefined)	16	-26	100*	6	0.8	55*
CC1(C)Cc2ccccc2C(N/N=C/c2ccc(Cl)cc2)=N1	14	-7	15	55	0.9	.
O=C1c2ccccc2CCCC12N=NCC2c1cccc2ccccc12 (centres undefined)	14	-3	53*	-14	0.9	7
O=C(CN1C(=O)c2cccc3cccc1c23)Nc1cccnc1	18	10	10	-4	0.8	.
Cc1ccc(N/N=C/c2c(O)cc(C)oc2=O)cc1	20	3	87*	4	0.8	-12
O=C1CCCc2c1sc1nc3n(c(=O)c21)CCCCC3	6	11	2	-5	0.9	.
COc1cccc2cc(/C(C)=N/Nc3nc(-c4cc(C)ccc4C)cs3)c(=O)oc12	4	-35	-6	6	1	.
